# Runt-SMMHC FRET = inhibitors of RUNX1 Runt–CBFb-SMMHC binding, primary screen, biochemical, FRET, Cerulean-Runt, Venus-CBFb-SMMHC, uHTS | AID 1434, 2008 | inhibition, % at 20 µM | hit rate 0.74% among 220,000 | Cerulean-Runt/Venus-CBFb-SMMHC FRET ratio 530/480, 1 h;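 active = mean inhibition across duplicate retests at 20 µM reaching about 50%, limit read from the data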;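 also: 0% = DMSO wells and 100% = wells with excess untagged CBFb-SMMHC; inhibitors lower the FRET ratio by blocking Runt binding to CBFb-SMMHC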
# Hck Nef HTS = inhibitors of Nef-activated human Hck kinase, primary screen, biochemical, Z-Lyte FRET, 384-well, Hck-YEEI. inhibition, % at 20 µM. hit rate 0.68% among 220,000. Recombinant Hck-YEEI plus Nef, Z-Lyte FRET kinase assay;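 active = Hck-Nef kinase inhibition above about 50%, limit read from the data; inactive = inhibition below that limit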;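 also: 0% = DMSO with Hck plus Nef and 100% = Hck alone without Nef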
# Runt-CBFb FRET = inhibitors of RUNX1 Runt–CBFb binding, primary screen, biochemical, FRET, Cerulean-Runt, Venus-CBFb, uHTS. Cerulean-Runt/Venus-CBFb FRET ratio 530/480, 1 h. inhibition, % at 20 µM. Runt-related transcription factor 1 (Homo sapiens) + Core-binding factor subunit beta …. hit rate 0.46% among 220,000;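 active = inhibition over about 50% at 20 µM in the single-dose screen, limit read from the data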;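 also: 0% = DMSO wells and 100% = excess unlabeled CBFb competitor control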
#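 Doses: 20 µM compound in 1% DMSO | Material: Cerulean-labeled Runt domain protein | Amount: Each fluorescent fusion protein 100 nM | Schedule: Two 1 h room-temperature incubations shielded from light | Measured by: FRET fluorescence | Evaluation: Loss of energy transfer signal | Controls: Unlabeled CBFb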
# RanGTP-Impb inh = inhibitors of RanGTP-importin-beta interaction, primary screen, biochemical, FRET, CFP-Ran, YFP-importin-beta, homogeneous | Ran GTPase (GTP-bound) - importin-beta complex | cell-free CFP-Ran/YFP-importin-beta FRET ratio | inhibition, % (test concentration not listed) | hit rate 1.1% among 300,000;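 active = more than half of the replicate wells show a fall in the fluorescence ratio signal beyond about 16%, limit read from the data, passing the limit was not always enough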;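 also: 0% = DMSO wells and 100% = Ran loaded with GDP instead of GTP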
# * = called active by the depositor; ? = inconclusive; / = no result shown. Only some compounds are listed: those with a hit (about 1.9% of all), similar ones and a draw of the others.
SMILES,Runt-SMMHC FRET,Hck Nef HTS,Runt-CBFb FRET,RanGTP-Impb inh
N=c1c(C(=O)NCC2CCCO2)cc2c(=O)n3ccccc3nc2n1Cc1ccc(Cl)cc1 (stereo unspecified),/,/,/,180*
CCOc1ccc(-c2cc(CCCC(=O)Nc3cccc(OC)c3)no2)cc1,-2,-3,-2,27*
CCC(C)NC(=O)CCC(=O)Nc1ccc2nc(N3CCOCC3)cc(C)c2c1 (stereo unspecified),3,3,/,-1
CCCc1nc2ccccc2c(C(=O)OCC(=O)NCc2ccc3c(c2)OCO3)c1CC,0,-2,-3,0
Cc1cccn2c(=O)c3cc(C(N)=S)c(=N)n(CCCOC(C)C)c3nc12,65*,27,57*,174*
CCCCNC(=O)/C=C1\Sc2ccccc2NC1=O,3,5,1,32*
Cc1cccn2c(=O)c(/C=C(\C#N)C(=O)NCc3ccccc3)c(N3CCC(C(N)=O)CC3)nc12,89*,6,148*,3
COc1ccc(-c2cc(C(F)F)n3ncc(C(=O)NCC4CCCO4)c3n2)cc1 (stereo unspecified),62*,1,18,58*
CCOC(=O)c1c(NS(=O)(=O)c2cccc(OC)c2)sc2c1CCC2,69*,7,-15,-29
O=C(CN1C(=O)CSc2ccc(S(=O)(=O)N3CCOCC3)cc21)NCCCN1CCOCC1,-2,17,-1,151*
Cc1cc(C)n(C(C)CC(=O)Nc2ccc3c(c2)OCO3)n1 (stereo unspecified),/,/,/,2
Nc1c(C(=O)Nc2nc3ccccc3s2)sc2nc(-c3cccs3)ccc12,-37,5,-2,-39
CSCCC(NC(=O)/C(=C\c1ccc(Cl)cc1)NC(=O)c1ccccc1)C(=O)O (stereo unspecified),10,-10,1,1
COC(=O)c1ccc(Nc2c([N+](=O)[O-])ccc3nonc23)cc1,/,/,/,-6
CCc1c(C)c2ccc(OC(C)C(=O)NC(Cc3c[nH]c4ccc(O)cc34)C(=O)O)c(C)c2oc1=O (stereo unspecified),/,/,/,1
COc1ccc(C#Cc2ccc3c(c2)c(=O)c2ccccc2n3C)cc1,/,/,/,84*
CN1C(=O)CC(N2CCN(CC(=O)N3CCCC3)CC2)C1=O (stereo unspecified),0,2,0,?
O=C(CNc1ccccc1)N/N=C/c1cc([N+](=O)[O-])ccc1N1CCCC1,-28,3,-6,0
O=C(NC(Cc1ccccc1)C(=O)O)/C(=C/c1ccc(Br)cc1)NC(=O)c1ccc(Br)o1 (stereo unspecified),/,/,/,24*
O=c1[nH]c2ccccc2nc1/C=C/c1ccc(Cl)cc1,37,21,-32,23*
CCC(C)(C)NC(=O)C1CCN(c2nc(OC)nc(OC)n2)CC1,1,3,-2,4
COCCNS(=O)(=O)c1ccc2c3c(cccc13)C(=O)N2C,90,-46,-15,23*
c1ccn2c(c1)nc1c2nc2ccccn21,72*,66*,20,-4
COc1ccc(Cn2c(O)c(C=Nc3ccccc3C(=O)O)c3ccccc3c2=O)cc1,3,24,2,6
CC(=O)Nc1ccc(/C=C2\Sc3ccccc3C2=O)cc1,-3,11,-4,4
SMILES,Runt-SMMHC FRET,Hck Nef HTS,Runt-CBFb FRET,RanGTP-Impb inh
CCO[C@@H]1OC(C(=O)NC2CC2)=C[C@H](C2CC2)[C@H]1CCCO,0,26,-1,30*
CCCN(C(=O)c1cccs1)c1nnc(-c2ccncc2)s1,1,3,-2,0
Cc1ccc(/C=C/C(=O)c2ccc(C)cc2)cc1,1,7,-3,-2
COc1cc2c(cc1OC)CN(CC(=O)Nc1ccc(F)cc1F)CC2,/,/,/,19*
CCOC(=O)c1c(NC(=O)C2COc3ccccc3O2)sc2c1CCN(Cc1ccccc1)C2 (stereo unspecified),48,3,49,90*
Cn1ncc(Br)c1C(=O)N1CCCCCC1,/,/,/,-1
COc1ccc(-n2c(=S)[nH]c3sc4c(c3c2=O)CCN(C)C4)cc1,39,3,14,23*
CCc1c(C)nc(N2CCN(c3ccc(OC)cc3)CC2)[nH]c1=O,/,/,/,2
